NF-kB neuron act: raises NF-kB expression in human neuronal cells | NF-kB reporter expression; stronger effect = higher value | fold change at 12.5 µM | 190,000 compounds, 1.6% hits; in the data active means fold change above about 3.3
STAT1 inh: reduces IFN-gamma driven STAT1 reporter signal; NIH 3T3 STAT1-luciferase reporter, luminescence; inhibition, % at 5.5 µM; 200,000 compounds, 0.35% hits; AID 920;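 active means inhibition above a set limit, the mean inhibition across all tested compounds plus 3 SD, cut at about 34% in these data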;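 further: 0% = IFN-gamma with DMSO and 100% = IFN-gamma with 300 µM nifuroxazide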
STAT3 inh: STAT3 signaling inhibition; U3A cells, IL-6 STAT3-luciferase reporter, luminescence; host cell line lacks STAT1; inhibition, % at 5.5 µM; 190,000 compounds, 0.89% hits; AID 862;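 active means inhibition above the mean inhibition across all screened compounds plus 3 SD, cut at about 44% in these data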;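 further: 0% = DMSO only wells and 100% = 100 µM nifuroxazide control wells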
APP 5'UTR act: activates APP 5'UTR luciferase reporter; SH-SY5Y APP 5'UTR luciferase reporter, luminescence; zero percent = DMSO vehicle wells; activation, % at 2 µM; 190,000 compounds, 1% hits;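 active means activation above a set limit, based on mean plus 3 SD of controls, cut at about 140% in these data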
STAT3 act: STAT3 signaling activation. U3A cells, IL-6 STAT3-luciferase reporter, luminescence; 100% = signal with IL-6 EC80 alone. activation (% of control), % at 5.6 µM. 190,000 compounds, 0.91% hits;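 active means activation above the screen-wide mean of compound activation plus 3 SD, cut at about 130% in these data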;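 further: 0% = background luminescence of wells with medium and substrate only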
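Detection: reporter luminescence signal / Assay system: STAT1-lacking human U3A cells, STAT3 luciferase reporter / Incubation: compound pre-incubation 1 h before IL-6, then 6 h stimulation at 37 °C / Control set: IL-6-only high control / Read-out: % activation relative to IL-6 control / Probe or stimulus: Interleukin-6, 33 ng/mL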
STAT1 activator: increases IFN-gamma driven STAT1 reporter signal. NIH 3T3 STAT1-luciferase reporter, luminescence; 100% = IFN-gamma alone, no compound. activation (% of control), % at 5.5 µM. 200,000 compounds, 2.6% hits. AID 932;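 active means activation above the screen-wide mean activation plus 3 SD, cut at about 130% in these data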;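 further: raw ratio to IFN-gamma control signal so 100% means no change and 0% no light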
* marks the source's active call; other numbers are inactive results. Hits are enriched below; roughly 4.9% of the tested compounds scored in any of these assays.

Results for O=C(Nc1nc2ccccc2s1)c1ccc(F)cc1 ?
NF-kB neuron act: 9*; STAT1 inh: -9; STAT3 inh: 38; APP 5'UTR act: 173*; STAT3 act: 70; STAT1 activator: 107

Results for C#CCONC(=O)c1cc(OCC(F)(F)F)ccc1OCC(F)(F)F ?
NF-kB neuron act: 1.2; STAT1 inh: 0; STAT3 inh: 4; APP 5'UTR act: -7; STAT3 act: 98; STAT1 activator: 100

What do the screens show for `CC(C)(C)c1csc(NC(=O)Nc2ccccc2)n1`?
NF-kB neuron act: 4.9*; STAT1 inh: -40; STAT3 inh: 5; APP 5'UTR act: 129; STAT3 act: 103; STAT1 activator: 136*

How did CN(C)S(=O)(=O)c1ccc(C(=O)Nc2nc3ccccc3[nH]2)cc1 do in these assays?
NF-kB neuron act: 1.2; STAT1 inh: -51; STAT3 inh: 2; APP 5'UTR act: 101; STAT3 act: 100; STAT1 activator: 143*

What do the screens show for `O=C(COc1ccccc1)Nc1ccc(Cl)cc1Cl`?
NF-kB neuron act: 3.5*; STAT1 inh: -39; STAT3 inh: 11; APP 5'UTR act: 114; STAT3 act: 93; STAT1 activator: 134*

Results for CCN(CC)Cc1c(NC(=O)c2ccccc2)sc(C)c1C ?
NF-kB neuron act: 1.1; STAT1 inh: -38; STAT3 inh: -24; APP 5'UTR act: -1; STAT3 act: 123; STAT1 activator: 134*

How did Cc1nc(C)n(CC(=O)N2CCCC(C(=O)c3cccc4ccccc34)C2)n1 (stereo unspecified) do in these assays?
STAT1 inh: -1; STAT3 inh: 8; APP 5'UTR act: -4; STAT3 act: 97; STAT1 activator: 100

How did O=C(Nc1ccc(F)cc1)c1nsc(Cl)c1Cl do in these assays?
NF-kB neuron act: 5*; STAT1 inh: -47; STAT3 inh: -32; APP 5'UTR act: 127; STAT3 act: 130; STAT1 activator: 138*

How did Clc1c(CSc2nc3ccccc3o2)nc2sccn12 do in these assays?
NF-kB neuron act: 8.1*; STAT1 inh: -29; STAT3 inh: 16; APP 5'UTR act: 136*; STAT3 act: 90; STAT1 activator: 127

How did CCCCCn1cnc2c(sc3nc4c(cc32)CSC(C)(C)C4)c1=O do in these assays?
NF-kB neuron act: 1.5; STAT1 inh: -42; STAT3 inh: -21; APP 5'UTR act: 91; STAT3 act: 125; STAT1 activator: 138*

How did CC(SCc1ccccc1)C(=O)NN=C1CCN(C)CC1 (stereo unspecified) do in these assays?
NF-kB neuron act: 1.2; STAT1 inh: 9; STAT3 inh: 5; APP 5'UTR act: -2; STAT3 act: 102; STAT1 activator: 92

Results for COc1ccc(NC2=C(c3ccc(OC)cc3)C(=O)c3ccccc32)cc1 ?
NF-kB neuron act: 1; STAT1 inh: 0; STAT3 inh: 8; APP 5'UTR act: -9; STAT3 act: 93; STAT1 activator: 100

What do the screens show for `CCOC(=O)c1ccc2nc(C)c3c(c2c1)OC(C)C3` (stereo unspecified)?
NF-kB neuron act: 0.9; STAT1 inh: 1; STAT3 inh: 25; APP 5'UTR act: 1; STAT3 act: 81; STAT1 activator: 99

How did C(=N\Nc1ccccn1)/c1ccc(N2CCOCC2)cc1 do in these assays?
NF-kB neuron act: 4.5*; STAT1 inh: -24; STAT3 inh: 23; APP 5'UTR act: 115; STAT3 act: 84; STAT1 activator: 121

What do the screens show for `N/C(=N\OC(=O)c1ccc(F)cc1)c1ccc(Br)cc1`?
NF-kB neuron act: 2; STAT1 inh: -33; STAT3 inh: 19; APP 5'UTR act: 52; STAT3 act: 87; STAT1 activator: 128

Results for O=C(c1ccco1)[C@@H]1[C@@H]2C(=O)N(c3ccc(F)cc3)C(=O)[C@@H]2[C@H]2C=Cc3ccccc3N21 ?
NF-kB neuron act: 1.1; STAT1 inh: 14; STAT3 inh: -4; APP 5'UTR act: 21; STAT3 act: 109; STAT1 activator: 88

How did COC(=O)CC/C(O)=C1\C(=O)CC(C)(C)CC1=NCCc1nc2ccccc2[nH]1 do in these assays?
NF-kB neuron act: 1.5; STAT1 inh: 11; STAT3 inh: 4; APP 5'UTR act: 11; STAT3 act: 98; STAT1 activator: 88

What do the screens show for `COc1cccc(-c2cc(=O)c3cc(NC(C)=O)ccc3[nH]2)c1`?
NF-kB neuron act: 1; STAT1 inh: -1; STAT3 inh: 4; APP 5'UTR act: 1; STAT3 act: 94; STAT1 activator: 101

How did Cc1cccc2nc(CSCc3ccco3)cn12 do in these assays?
NF-kB neuron act: 2.3; STAT1 inh: -38; STAT3 inh: 10; APP 5'UTR act: 114; STAT3 act: 96; STAT1 activator: 135*

What do the screens show for `O=C(Nc1ccccc1)c1ccc(OC(=O)c2cc3ccccc3o2)cc1`?
NF-kB neuron act: 1.8; STAT1 inh: -4; STAT3 inh: -4; APP 5'UTR act: 6; STAT3 act: 109; STAT1 activator: 104

What do the screens show for `O=C(c1ccccc1[N+](=O)[O-])n1cnc2ccccc21`?
NF-kB neuron act: 0.9; STAT1 inh: -2; STAT3 inh: 12; APP 5'UTR act: 15; STAT3 act: 91; STAT1 activator: 103

How did C=CCOc1c(Br)cc(/C=N/Nc2ccc(C(=O)O)cc2)cc1OCC do in these assays?
NF-kB neuron act: 2.1; STAT1 inh: -27; STAT3 inh: 8; APP 5'UTR act: 104; STAT3 act: 96; STAT1 activator: 124

What do the screens show for `Cc1cc(C(=O)N/N=C/C=C/c2ccc([N+](=O)[O-])cc2)n[nH]1`?
NF-kB neuron act: 1.1; STAT1 inh: -10; STAT3 inh: 10; APP 5'UTR act: -12; STAT3 act: 95; STAT1 activator: 106

How did CCOc1cc(C2NN=C(c3ccccc3)S2)ccc1OCc1ccccc1Cl (stereo unspecified) do in these assays?
NF-kB neuron act: 3.7*; STAT1 inh: -41; STAT3 inh: -1; APP 5'UTR act: 18; STAT3 act: 107; STAT1 activator: 136*

Results for Cc1ccccc1C(=O)Nc1nnc(-c2ccco2)s1 ?
NF-kB neuron act: 3.7*; STAT1 inh: 44*; STAT3 inh: 69*; APP 5'UTR act: 141*; STAT3 act: 42; STAT1 activator: 59

Results for CC(=O)c1cccc(NC(=O)COc2cc3oc(=O)c(CC(C)O)c(C)c3cc2Cl)c1 (stereo unspecified) ?
NF-kB neuron act: 0.51; STAT1 inh: 5; STAT3 inh: 4; APP 5'UTR act: -9; STAT3 act: 96; STAT1 activator: 96

What do the screens show for `O=C(COc1ccc(Cl)cc1Cl)Nc1ccccn1`?
NF-kB neuron act: 0.97; STAT1 inh: 89*; STAT3 inh: 111*; APP 5'UTR act: -1; STAT3 act: 8; STAT1 activator: 20

What do the screens show for `Cc1ccc(/C=C/c2nnc(-c3cccc(C)c3)o2)cc1`?
NF-kB neuron act: 1.4; STAT1 inh: -6; STAT3 inh: 6; APP 5'UTR act: 19; STAT3 act: 99; STAT1 activator: 106
